Data set [1] is described as follows: melting temperature; fluorescence melt of hairpins on a sequencing array, two-state fit, raised by 9.35 °C to match UV melts. To be noted: sodium 0.088 M. The essentials:
(§1)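 Bootstrapped two-state fits yielded melting temperature and folding enthalpy for library hairpins. Cy3 fluorescence, with annealed Cy3 and quencher oligos, was imaged on a sequenced MiSeq flow cell in 50 mM Na-HEPES pH 8.0, 25 mM NaCl in 2.5 °C steps up to 60 °C, and normalised to pre-quench Cy3 and to control constructs. Four replicates were combined by inverse variance, and fitted temperatures were raised by 9.35 °C to match UV melts.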

Data set [2] in a line: folding enthalpy; higher = less favourable; fluorescence melt of hairpins on a sequencing array, two-state fit. Particulars: sodium 0.088 M. The essentials:
as §1

In the case of TCAATGAAAATTGA (((((....))))), in data set [1], the Tm was 25 °C. In addition, the folding enthalpy in data set [2] was -9.78 kcal/mol.
Turning to TCAGGGAAACCTGA (((((....))))), the Tm in data set [1] turned out to be 41.8 °C. For the same sequence, in data set [2], the folding enthalpy is -22.8 kcal/mol.
As for TCCAAGAAATTGGA (((((....))))), in data set [1], the Tm was 31.2 °C. The folding enthalpy in data set [2] was -10.5 kcal/mol.
Taken in the same sequence, the figures for TCCATGAAAATGGA (((((....))))) were 42.2 °C and -17.1 kcal/mol.
In the case of TCCCTGAAAAGGGA (((((....))))), the Tm in data set [1] worked out at 48.3 °C. In addition, the folding enthalpy in data set [2] is -15.6 kcal/mol.
For the sequence TCGGGGAAACCCGA (((((....))))), in data set [1], the Tm came out at 53.3 °C. Also, the folding enthalpy in data set [2] was -22.8 kcal/mol.
As for TGACAGAAATGTCA (((((....))))), the Tm in data set [1] was 42.1 °C. Besides, the folding enthalpy in data set [2] was -20.1 kcal/mol.
With TGAGCGAAAGCTCA (((((....))))), the Tm in data set [1] was 67.6 °C. In data set [2], the folding enthalpy was -12.8 kcal/mol.
For TGATTGAAAAATCA (((((....))))), the Tm in data set [1] is 27.4 °C. In data set [2], the folding enthalpy was -10.1 kcal/mol.
On the same counts, the results for TGCCAGAAATGGCA (((((....))))) are 55.1 °C and -16.5 kcal/mol.
On to TGCGAGAAATCGCA (((((....))))), for which the Tm in data set [1] turned out to be 54.3 °C. The folding enthalpy in data set [2] was -18.2 kcal/mol.
As for TGCTAGAAATAGCA (((((....))))), in data set [1], the Tm amounted to 41.2 °C. The folding enthalpy in data set [2] is -14.6 kcal/mol.
As to TGGAGGAAACTCCA (((((....))))), in data set [1], the Tm came to 46 °C. In addition, in data set [2], the folding enthalpy was -17.4 kcal/mol.
For the sequence TGGCTGAAAAGCCA (((((....))))), the Tm in data set [1] was found to be 57.9 °C. The folding enthalpy in data set [2] is -18.4 kcal/mol.
On to TGGGGGAAACCCCA (((((....))))), for which the Tm in data set [1] was found to be 53.5 °C. The folding enthalpy in data set [2] was -17.2 kcal/mol.
Regarding TGGTTGAAAAACCA (((((....))))), the Tm in data set [1] is 47 °C. Further, in data set [2], the folding enthalpy is -15.1 kcal/mol.
Regarding TGTACGAAAGTACA (((((....))))), the Tm in data set [1] was found to be 54.7 °C. For the same sequence, the folding enthalpy in data set [2] was -14.6 kcal/mol.
Consider TTAACGAAAGTTAA (((((....))))), for which the Tm in data set [1] stood at 41.1 °C. Further, the folding enthalpy in data set [2] was -14 kcal/mol.
For TTCCAGAAATGGAA (((((....))))), the Tm in data set [1] amounted to 31 °C. The folding enthalpy in data set [2] was -9.36 kcal/mol.
Taken in the same sequence, the figures for TTCCGGAAACGGAA (((((....))))) were 48.7 °C and -18.6 kcal/mol.
As for TTCGAGAAATCGAA (((((....))))), the Tm in data set [1] worked out at 37.9 °C. The folding enthalpy in data set [2] was -12.4 kcal/mol.
As to TTGCTGAAAAGCAA (((((....))))), in data set [1], the Tm turned out to be 49.2 °C. For the same sequence, in data set [2], the folding enthalpy was -16.2 kcal/mol.
Turning to TTGTTGAAAAACAA (((((....))))), the Tm in data set [1] is 30.7 °C. Further, the folding enthalpy in data set [2] is -11.4 kcal/mol.
As to TTTCGGAAACGAAA (((((....))))), the Tm in data set [1] was 40.6 °C. In data set [2], the folding enthalpy is -18.3 kcal/mol.
For the sequence TTTGCGAAAGCAAA (((((....))))), the Tm in data set [1] was found to be 54.3 °C. In addition, the folding enthalpy in data set [2] is -17.4 kcal/mol.
As for TTTTGGAAACAAAA (((((....))))), the Tm in data set [1] came out at 27.4 °C. Moreover, the folding enthalpy in data set [2] is -9.86 kcal/mol.
